Laboratory results: ChEMBL document CHEMBL1126276, “Synthesis and antimalarial properties of 1-imino derivatives of 7-chloro-3-substituted-3,4-dihydro-1,9(2H,10H)-acridinediones and related structures” (J Med Chem, 1992)
Several values for one entry are separate records, joined by “and”; a condition that tells them apart may be missing. Equal entries are not always repeated.

Legend:
Assay type in all cases: functional
[1] = tested on: Plasmodium berghei; assay: Antimalarial activity in Plasmodium berghei infected mice (Mus musculus) after 20 mg/kg subcutaneous dose
Method in brief: (§1)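 […] in mice infected with a normal drug-sensitive P. berghei strain. Compound dissolved or suspended in sesame or peanut oil, given as a single subcutaneous dose 72 h postinfection.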

[2] = tested on: Plasmodium berghei; assay: Antimalarial activity in Plasmodium berghei infected mice (Mus musculus) after 40 mg/kg subcutaneous dose; method in brief: as §1
[3] = tested on: Plasmodium berghei; assay: Antimalarial activity in Plasmodium berghei infected mice (Mus musculus) after subcutaneous 320 mg/kg dose
Method in brief: (§2)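 Normal drug-sensitive P. berghei strain in mice. Compound dissolved or suspended in sesame or peanut oil, given parenterally as a single subcutaneous dose 72 h postinfection.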

[4] = tested on: Plasmodium berghei; assay: Antimalarial activity in Plasmodium berghei infected mice (Mus musculus) after subcutaneous 160 mg/kg dose; method in brief: as §2
[5] = tested on: Plasmodium berghei; assay: Antimalarial activity in Plasmodium berghei infected mice (Mus musculus) after subcutaneous 640 mg/kg dose; method in brief: as §2
[6] = tested on: Plasmodium berghei; assay: (§3) Antimalarial activity in Plasmodium berghei infected mice (Mus musculus) after 80 mg/kg subcutaneous dose; method in brief: as §2
[7] = tested on: Plasmodium berghei; assay: as §3; method in brief: as §1; remark: listed apart in the source
[8] = tested on: Plasmodium berghei; assay: Antimalarial activity in Plasmodium berghei infected mice (Mus musculus) after 160 mg/kg subcutaneous dose; method in brief: as §1
[9] = tested on: Plasmodium berghei; assay: Antimalarial activity Plasmodium berghei infected mice (Mus musculus) after 640 mg/kg subcutaneous dose; method in brief: as §1

SMILES | Delta mean survival time [1] | Delta mean survival time [2] | No. of cured mice [3] | No. of cured mice [4] | No. of cured mice [5] | No. of cured mice [6] | Delta mean survival time [7] | Delta mean survival time [8] | Delta mean survival time [9] | Delta mean survival time ([9]; 640 mg/kg)
CCCCNC(CC)C/N=C1\CC(c2cccc(C(F)(F)F)c2)Cc2c1c(=O)c1cc(Cl)ccc1n2O (centres undefined) | 5.6 | 6.8 | 5 | 5 | 5 | 1 | 10.9 |  |  | 
CCN(CC/N=C1\CC(c2ccc(Cl)c(Cl)c2)Cc2c1c(=O)c1cc(Cl)ccc1n2O)CC(C)(C)O (centres undefined) | 6.3 | 8.2 | 5 | 5 |  | 4 | 8 |  |  | 
O=C1CC(c2ccc(C(F)(F)F)cc2)Cc2nc3ccc([N+](=O)[O-])cc3c(O)c21 (centres undefined) | 0.7 | 4.1 |  |  | 1 |  |  | 2.8 | 6.9 | 
CN(C)CCC/N=C1\CC(c2ccccc2C(F)(F)F)Cc2c1c(=O)c1cc(Cl)ccc1n2O (centres undefined) |  | 5.8 | 5 | 4 | 5 | 1 | 7.5 | 8 |  | 
CCN(CCO)CCC/N=C1\CC(c2ccc(Cl)c(Cl)c2)Cc2c1c(=O)c1cc(Cl)ccc1n2O (centres undefined) |  | 8.6 | 5 | 3 | 5 | 1 | 9.6 | 10.1 |  | 
CCN(CC)CCC/N=C1\CC(c2ccc(Cl)c(Cl)c2)Cc2c1c(=O)c1cc(Cl)ccc1n2O (centres undefined) | 5.8 | 3.5 | 5 | 4 | 5 | 2 | 11.7 | 12.7 |  | 
O=C1CC(c2ccc([N+](=O)[O-])cc2)Cc2nc3ccc(Cl)cc3c(O)c21 (centres undefined) |  | 0.8 |  |  | 2 |  |  | 4.6 | 13.3 | 
O=C1CC(c2ccc(C(F)(F)F)cc2)Cc2c1c(=O)c1c(Cl)c(Cl)ccc1n2O (centres undefined) | 4.5 | 7 | 3 | 2 | 2 |  | 7.8 | 7 |  | 9.8 and 7
O=c1c2c(n(O)c3ccc(Cl)cc13)CC(c1cccc(C(F)(F)F)c1)C/C2=N\CCCN1CCCC1 (centres undefined) |  | 6.2 | 5 | 3 | 4 |  | 6 | 9.6 | 25.6 | 
O=C1CC(c2ccncc2)Cc2c1c(=O)c1cc(Cl)ccc1n2O (centres undefined) |  | 0 |  |  |  |  |  | 0.2 | 2 | 
CC1C(=O)c2c(nc3ccc(Cl)cc3c2O)CC1c1ccc(C(F)(F)F)cc1 (centres undefined) | 3.9 | 5.7 | 5 | 2 | 4 |  | 7.5 | 12.8 | 8.8 | 
O=C1CC(c2ccc(C(F)(F)F)cc2)Cc2nc3c(Cl)cc(Cl)cc3c(O)c21 (centres undefined) |  | -0.2 |  |  |  |  |  | 0.4 | 0 | 
CC(C)C1CC(=O)c2c(n(C)c3ccccc3c2=O)C1 (centres undefined) |  | -0.2 |  |  |  |  |  | 0.2 | 0.5 | 
O=C1CC(c2ccccc2Cl)Cc2nc3ccc(Cl)cc3c(O)c21 (centres undefined) | 1.5 | 2.7 |  | 1 | 1 |  | 5.5 | 0.4 | 9.6 | 
COc1cc(C2C/C(=N\CCCN3CCCC3)c3c(n(O)c4ccc(Cl)cc4c3=O)C2)cc(OC)c1OC (centres undefined) |  | 0.2 |  |  |  |  |  | 0.6 | 6.4 | 
COc1ccc(C2CC(=O)c3c(nc4ccc(Cl)cc4c3O)C2)cc1 (centres undefined) |  | -0.1 |  |  |  |  |  | 0.1 | -0.1 | 
O=C1CC(c2ccc(C(F)(F)F)cc2)Cc2nc3cc(Cl)ccc3c(O)c21 (centres undefined) |  | -0.4 |  |  |  |  |  | 0.2 | 0.4 | 
O=C1CC(c2ccc(Cl)cc2Cl)Cc2nc3c(Cl)ccc(Cl)c3c(O)c21 (centres undefined) |  | 0.1 |  |  |  |  |  | 0.3 | -0.1 | 
CC1C(=O)c2c(n(O)c3ccc(Cl)cc3c2=O)CC1c1ccc(C(F)(F)F)cc1 (centres undefined) | 5.2 | 7.8 | 5 | 5 | 5 | 2 | 14.1 |  |  | 
COc1ccccc1C1C/C(=N\CCCN(C)C)c2c(nc3ccc(Cl)cc3c2O)C1 (centres undefined) |  | 1.7 |  |  | 2 |  |  | 6.7 | 6.4 | 

SMILES | Delta mean survival time [1] | Delta mean survival time [2] | No. of cured mice [3] | No. of cured mice [4] | No. of cured mice [5] | No. of cured mice [6] | Delta mean survival time [7] | Delta mean survival time [8] | Delta mean survival time [9] | Delta mean survival time ([9]; 640 mg/kg)
Cc1ccc(C2CC(=O)c3c(n(O)c4ccc(Cl)cc4c3=O)C2)cc1 (centres undefined) | 0.8 | 0.6 |  |  |  |  | 2.8 | 3.1 | 6.9 | 
O=C1CC(c2ccncc2)Cc2nc3ccc(Cl)cc3c(O)c21 (centres undefined) |  | 0.2 |  |  |  |  |  | 0.8 | 2.2 | 
O=C1CC(c2ccccc2C(F)(F)F)Cc2nc3ccc(Cl)cc3c(O)c21 (centres undefined) |  | 0.7 |  |  |  |  |  | 8.5 | 8.3 | 
Cc1ccc(C2CC(=O)c3c(nc4ccc(Cl)cc4c3O)C2)cc1 (centres undefined) |  | 3.9 |  | 2 | 2 |  |  | 8.7 | 11.7 | 
COc1ccc(C2C/C(=N\CCCN(C)C)c3c(nc4ccc(Cl)cc4c3O)C2)cc1 (centres undefined) |  | 0.5 |  |  | 1 |  |  | 4.5 | 11.2 | 
O=C1CC(c2ccc(C(F)(F)F)cc2)Cc2nc3c(Br)cc(Br)cc3c(O)c21 (centres undefined) |  | 0.6 |  |  |  |  |  | 0.2 | 0 | 
O=C1CC(c2ccccc2Cl)Cc2c1c(=O)c1cc(Cl)ccc1n2O (centres undefined) | 1.7 | 4.6 |  | 1 | 4 |  |  | 4.5 | 9 | 
CCC1C(=O)c2c(nc3ccc(Cl)cc3c2O)CC1c1ccc(C(F)(F)F)cc1 (centres undefined) |  | 0.6 |  |  |  |  |  | 1.2 | 1.6 | 
O=C1c2c(nc3ccc(Cl)cc3c2O)CCC1c1ccccc1 (centres undefined) |  | 0.2 |  |  |  |  | 0 | 0 | 0 | 
CN(C)CCC/N=C1\CC(C)(C)Cc2c1c(=O)c1cc(Cl)ccc1n2O |  | 0.2 |  |  |  |  |  | 0.4 | 2.8 | 
CCCCn1c2c(c(=O)c3cc(Cl)ccc31)C(=O)CC(c1ccc(C(F)(F)F)cc1)C2 (centres undefined) |  | -0.2 |  |  |  |  |  | -0.2 | 0.4 | 
CN(C)CCC/N=C1\CC(c2ccncc2)Cc2c1c(=O)c1cc(Cl)ccc1n2O (centres undefined) |  | 0 |  |  |  |  |  | 0 | 1.4 | 
O=C1CC(c2ccccc2C(F)(F)F)Cc2c1c(=O)c1cc(Cl)ccc1n2O (centres undefined) | 0.6 | 2.7 |  |  |  |  |  | 4.5 | 8.3 | 
Cn1c2c(c(=O)c3cc(Cl)ccc31)C(=O)CC(c1ccc(Cl)c(Cl)c1)C2 (centres undefined) |  | 0 |  |  |  |  |  | 0.6 | 0.2 | 
O=C1CC(c2ccc(C(F)(F)F)cc2)Cc2nc3ccc(I)cc3c(O)c21 (centres undefined) |  | 0.2 |  |  |  |  |  | 0.4 | 0.4 | 
CN(C)CCC/N=C1\CC(c2ccc(C3CCCCC3)cc2)Cc2nc3ccc(Cl)cc3c(O)c21 (centres undefined) | 2.8 | 7 | 5 | 2 | 3 |  | 7.2 | 10.3 | 9.6 | 
CCc1ccc2nc3c(c(O)c2c1)C(=O)CC(c1ccc(C(F)(F)F)cc1)C3 (centres undefined) |  | 0 |  |  |  |  |  | 0.4 | 0.2 | 
CN(C)CCC/N=C1\CC(c2cccc(C(F)(F)F)c2)Cc2nc3ccc(Cl)cc3c(O)c21 (centres undefined) |  | 6.6 | 5 | 5 | 5 | 1 | 14.6 |  |  | 
CN(C)CCC/N=C1\CC(c2ccc(C(F)(F)F)cc2)Cc2nc3c(Br)cc(Br)cc3c(O)c21 (centres undefined) |  | 0.2 |  |  |  |  |  | 0.2 | 0.4 | 
O=C1CC2(CCCCC2)Cc2nc3ccc(Cl)cc3c(O)c21 |  | 0.6 |  |  |  |  |  | 0 | 0.2 | 
